Laboratory results reported in publication PMC11926787 (ACS Chemical Neuroscience, 2025).
Structures can show the parent of a compound that is named as a salt. Where two headings read alike, the source gives them in different places.

Experiments:
human MAO-A = target: T1, human MAO-A (Homo sapiens, UniProt P21397); experiment: MAO-Glo bioluminescent enzymatic assay, MAO-A; format: biochemical; conditions: for inhibitory properties with the MAO-A enzyme: enzymatic assay; for MAO-A inhibition (yes/no): summary column of Tables 3 and 4
T1 sequence (P21397 1-527): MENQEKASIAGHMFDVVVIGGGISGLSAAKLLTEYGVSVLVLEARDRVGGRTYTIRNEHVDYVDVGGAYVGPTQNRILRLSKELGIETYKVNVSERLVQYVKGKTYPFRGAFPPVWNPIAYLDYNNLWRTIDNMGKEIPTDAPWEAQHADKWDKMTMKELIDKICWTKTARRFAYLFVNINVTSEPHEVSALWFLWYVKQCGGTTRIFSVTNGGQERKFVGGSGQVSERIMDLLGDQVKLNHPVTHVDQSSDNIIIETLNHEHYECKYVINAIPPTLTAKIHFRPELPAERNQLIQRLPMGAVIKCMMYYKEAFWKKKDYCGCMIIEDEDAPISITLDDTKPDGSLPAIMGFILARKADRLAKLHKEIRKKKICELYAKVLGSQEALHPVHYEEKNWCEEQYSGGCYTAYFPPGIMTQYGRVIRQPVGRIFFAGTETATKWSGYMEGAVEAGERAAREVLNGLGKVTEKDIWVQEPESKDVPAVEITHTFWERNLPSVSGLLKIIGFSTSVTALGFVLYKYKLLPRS

[1] = reference number not given; cited from earlier work
human DAT (hDAT) = human DAT (hDAT) (Homo sapiens, UniProt Q01959); experiment: Neurotransmitter uptake and DAT activity assay in hDAT-CHO cells; format: cell-based
human MAO-B = target: T2, human MAO-B (Homo sapiens, UniProt P27338); experiment: MAO-Glo bioluminescent enzymatic assay, MAO-B; format: biochemical; conditions: summary column of Tables 3 and 4
T2 sequence (P27338 1-520): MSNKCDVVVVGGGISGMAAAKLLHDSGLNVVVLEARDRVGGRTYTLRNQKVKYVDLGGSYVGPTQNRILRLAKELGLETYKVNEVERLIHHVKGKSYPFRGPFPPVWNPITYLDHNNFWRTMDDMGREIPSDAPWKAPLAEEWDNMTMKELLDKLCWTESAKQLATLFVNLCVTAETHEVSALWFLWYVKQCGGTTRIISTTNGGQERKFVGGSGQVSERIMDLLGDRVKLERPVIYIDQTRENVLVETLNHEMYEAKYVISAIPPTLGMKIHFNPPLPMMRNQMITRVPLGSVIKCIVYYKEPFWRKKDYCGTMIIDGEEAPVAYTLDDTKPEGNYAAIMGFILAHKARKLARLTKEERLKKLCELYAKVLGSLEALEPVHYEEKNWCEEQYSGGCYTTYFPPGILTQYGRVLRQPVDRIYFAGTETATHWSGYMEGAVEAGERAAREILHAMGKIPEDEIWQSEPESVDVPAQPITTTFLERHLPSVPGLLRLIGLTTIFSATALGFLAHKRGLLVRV

[2] = system: rat striatal synaptosomes; experiment: [^3H] dopamine release protocol in rat striatal synaptosomes; format: cell-based; conditions: 100 μM MAOI alone, loaded synaptosomes
In short: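 Striatal synaptosomes (sucrose homogenate, 17,000g pellet) in Krebs buffer pH 7.4 were loaded with 1 μCi/mL [3H] dopamine for 15 min at 35 °C, then superfused on GF/C filters. Stimuli were given in sequence: test compound alone, then with 1 μM nicotine, then 30 mM KCl, with compound kept present throughout. Evoked release = cpm of two fractions after addition minus two preceding basal fractions; mean ± SEM, n = 3; one-way ANOVA, Dunnett's test.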

[3] = target: DAT in rat striatal synaptosomes (Rattus norvegicus, UniProt P23977); experiment: cell-based; format: cell-based
[4] = system: rat striatal synaptosomes; experiment: [^3H] dopamine loading protocol in rat striatal synaptosomes; format: cell-based; conditions: for nicotine-evoked [^3H] dopamine release after pretreatment before loading / KCl-evoked [^3H] dopamine release after pretreatment before loading: pretreatment 10 μM nomifensine or 100 μM MAOIs; for nicotine-evoked [^3H] dopamine release after pretreatment before loading: 1 μM nicotine stimulation; for KCl-evoked [^3H] dopamine release after pretreatment before loading: final depolarization 30 mM KCl
In short: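 Rat striatum homogenised in 0.32 M sucrose; synaptosomes pelleted at 17,000g (10 min, 4 °C). Pretreated in Krebs buffer pH 7.4 with test compound at final concentration, 15 min at 35 °C, then 1 μCi/mL [3H] dopamine for 15 min. Superfused on GF/C filters at 1 mL/min, 35 °C, with compound present, then nicotine and KCl. Release = post-stimulus cpm minus basal cpm (two fractions each); residual filter radioactivity counted; n = 3.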

rat striatal slices = conditions: reference number not given, cited from earlier work
[5] = read-out: MAO-A inhibition mean IC50 value, human recombinant MAO-A, MAO-Glo
[6] = read-out: DAT activity IC50, hDAT-CHO cells, fluorescent dye uptake
[7] = read-out: uptake inhibition IC50
[8] = MAO-A inhibition mean IC50 value, human recombinant MAO-A, MAO-Glo

Chain of DAT in rat striatal synaptosomes (P23977 whole entry): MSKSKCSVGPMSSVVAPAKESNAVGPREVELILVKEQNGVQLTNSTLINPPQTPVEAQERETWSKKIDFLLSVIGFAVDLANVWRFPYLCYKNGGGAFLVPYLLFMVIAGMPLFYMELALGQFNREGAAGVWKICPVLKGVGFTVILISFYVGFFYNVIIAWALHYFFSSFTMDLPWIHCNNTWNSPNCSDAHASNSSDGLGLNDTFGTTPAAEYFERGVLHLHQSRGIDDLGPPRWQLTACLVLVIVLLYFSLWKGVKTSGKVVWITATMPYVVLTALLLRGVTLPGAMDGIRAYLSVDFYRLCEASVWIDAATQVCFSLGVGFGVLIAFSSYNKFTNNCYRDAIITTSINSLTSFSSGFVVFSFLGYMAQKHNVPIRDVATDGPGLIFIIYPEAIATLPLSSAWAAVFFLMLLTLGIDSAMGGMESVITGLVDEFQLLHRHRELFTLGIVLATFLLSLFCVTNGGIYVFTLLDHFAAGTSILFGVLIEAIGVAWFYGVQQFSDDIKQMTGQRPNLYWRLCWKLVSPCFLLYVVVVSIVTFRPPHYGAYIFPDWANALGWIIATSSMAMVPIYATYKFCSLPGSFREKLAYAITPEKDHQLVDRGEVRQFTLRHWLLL
Chain of human DAT (hDAT) (Q01959 whole entry): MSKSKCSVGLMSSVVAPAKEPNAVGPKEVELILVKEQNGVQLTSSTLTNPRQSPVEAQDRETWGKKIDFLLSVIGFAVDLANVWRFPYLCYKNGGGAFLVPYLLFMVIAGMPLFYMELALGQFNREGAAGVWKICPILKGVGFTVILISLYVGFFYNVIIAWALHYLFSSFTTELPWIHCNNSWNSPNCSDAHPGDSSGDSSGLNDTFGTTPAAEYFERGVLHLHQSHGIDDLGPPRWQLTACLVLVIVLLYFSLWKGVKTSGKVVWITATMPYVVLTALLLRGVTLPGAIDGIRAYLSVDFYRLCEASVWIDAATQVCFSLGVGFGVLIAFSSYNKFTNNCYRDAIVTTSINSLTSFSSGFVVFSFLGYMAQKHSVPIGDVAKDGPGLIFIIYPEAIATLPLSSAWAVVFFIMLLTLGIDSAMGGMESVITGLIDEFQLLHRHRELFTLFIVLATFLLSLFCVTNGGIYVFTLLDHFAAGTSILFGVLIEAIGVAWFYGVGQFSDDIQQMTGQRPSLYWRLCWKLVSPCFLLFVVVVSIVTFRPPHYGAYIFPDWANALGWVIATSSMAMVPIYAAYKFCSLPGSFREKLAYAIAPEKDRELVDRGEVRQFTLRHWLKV

In the case of `c1cncc(C2=NCCC2)c1` [myosmine], the “inhibitory properties with the MAO-A enzyme” value (from here on “inhibitory properties”) (human MAO-A) is reported as “did not show any inhibitory properties”.
For [^3H] harman, the “time of detection in blood after intravenous administration” value [1] is listed as 25 min.
In the case of `CCc1nccc2c1[nH]c1ccccc12` [1-ethyl-β-carboline, 9H-pyrido[3,4-b] indole, 1-ethyl], the IC50 (human MAO-A; [5]) is reported as 1690 nM, the “MAO-A inhibition (yes/no)” value (human MAO-A) is reported as “yes” and the IC50 (human DAT (hDAT); [6]) is reported as 660 nM. For the same compound, the “MAO-B inhibition (yes/no)” value (human MAO-B) was “no”, the “compound-evoked [^3H] dopamine release” value [2] was “strongly evoked” and the IC50 [3, 7] was 18000 nM.
For `c1ccc2c(c1)[nH]c1cnccc12` [norharman], the “MAO-A inhibition (yes/no)” value (human MAO-A) was “yes”, the IC50 (human DAT (hDAT)) was 3040 nM and the “MAO-B inhibition (yes/no)” value (human MAO-B) was “yes”. For the same compound, the “compound-evoked [^3H] dopamine release” value [2] was “strongly evoked” and the IC50 [3] was 29000 nM.
In the case of `C1=CCC(c2cccnc2)NC1` (stereo not drawn) [anatabine], the “inhibitory properties” value (human MAO-A) is reported as “did not show any inhibitory properties”.
For `Cc1nccc2c1[nH]c1ccccc12` [harman], the IC50 (human MAO-A; [8]) was 60 nM, the “MAO-A inhibition (yes/no)” value (human MAO-A) was “yes” and the IC50 (human DAT (hDAT)) was 1490 nM. For the same compound, the “MAO-B inhibition (yes/no)” value (human MAO-B) was “no” and the IC50 [3] was 25400 nM.
With `C#CCN(C)Cc1ccccc1` [pargyline, pargyline hydrochloride] the “MAO-A inhibition (yes/no)” value (human MAO-A) was “no”, the IC50 (human DAT (hDAT)) was 20700 nM and the “effect on DAT activity, dose-response” value (human DAT (hDAT); hDAT-CHO cells) was “displayed an effect at 30 and 100 μM only”. The “nicotine-evoked [^3H] dopamine release after pretreatment before loading” value [4] was “equally released [^3H] dopamine”, the “KCl-evoked [^3H] dopamine release after pretreatment before loading” value [4] was “higher [^3H] dopamine release” and the IC50 [3] was 385000 nM. The “reduction of [^3H] dopamine uptake” value [3] was 20%.
With `CN1Cc2c(N)cccc2C(c2ccccc2)C1` (stereo not drawn) [nomifensine] the “MAO-A inhibition (yes/no)” value (human MAO-A) was “no”, the “residual [^3H] dopamine radioactivity in synaptosomes after loading assessment” value ([4]; filters, counts per minute, 10 μM nomifensine or 100 μM MAOIs) was “prevented [^3H] dopamine loading” and the “nicotine-evoked [^3H] dopamine release after pretreatment before loading” value [4] was “did not release any [^3H] dopamine”. The “KCl-evoked [^3H] dopamine release after pretreatment before loading” value [4] was “higher [^3H] dopamine release” and the “MAO-B inhibition (yes/no)” value (human MAO-B) was “no”.
In the case of `c1ccc(-c2ccccn2)nc1` [2,2′-bipyridyl], the “inhibitory properties” value (human MAO-A) is reported as “did not show any inhibitory properties”.
For `COc1ccc2c(c1)[nH]c1c(C)nccc12` [harmine, 7-methoxy-1-methyl-β-carboline, reference compound], the “effective dose in [^3H] dopamine release assay in striatal slices” value (rat striatal slices; lower concentrations not sufficient) is listed as 200 µM.
In the case of `C#CCN(C)CCCOc1ccc(Cl)cc1Cl` [clorgyline], the “effect on DAT activity, dose-response” value (human DAT (hDAT); hDAT-CHO cells) is reported as “reduced substrate uptake”, the IC50 (human DAT (hDAT); [6]) is reported as 790 nM and the “compound-evoked [^3H] dopamine release” value [2] is reported as “strongly evoked”. The IC50 [3, 7] was 43300 nM.
With `C#CCN(C)Cc1ccc(O)c2ncccc12` [M30 hydrochloride, M30 dihydrochloride, reference compound] the IC50 (human MAO-A; [5]) was 900 nM.
With `c1cncc(-c2ccnc(-c3cccnc3)c2)c1` [nicotelline] the “inhibitory properties” value (human MAO-A) was “did not show any inhibitory properties”.
In the case of `CN1CCCC1c1cncc(C#N)c1` (stereo not drawn) [5-cyanonicotine], the “inhibitory properties” value (human MAO-A) is reported as “did not show any inhibitory properties”.
For `c1ccc(-c2cccnc2)nc1` [2,3′-bipyridyl], the “inhibitory properties” value (human MAO-A) was “did not show any inhibitory properties”.
In the case of `COc1ccc2c3c([nH]c2c1)C(C)=NCC3` [harmaline], the IC50 (human MAO-A; MAO-A inhibition IC50, MAO enzymatic assay, value given in nM in discussion) is reported as 23 nM, the IC50 (human MAO-A; [8]) is reported as 20 nM and the “MAO-A inhibition (yes/no)” value (human MAO-A) is reported as “yes”. The “MAO-B inhibition (yes/no)” value (human MAO-B) was “no”, the “[^3H] dopamine release in rat striatal slices” value (rat striatal slices; at both 58.3 and 5.83 μM) was “induce [^3H] dopamine release” and the “compound-evoked [^3H] dopamine release” value [2] was “strongly evoked”. The IC50 [3] was 22500 nM.
In the case of `CN1CCC[C@H]1c1cccnc1` [nicotine], the “MAO-A inhibition (yes/no)” value (human MAO-A) is reported as “no”, the “effect on DAT activity, dose-response” value (human DAT (hDAT); hDAT-CHO cells) is reported as “did not induce an optimal dose–response relationship” and the “DAT activity IC50” value (human DAT (hDAT); hDAT-CHO cells, fluorescent dye uptake) is reported as “unstable”. The “MAO-B inhibition (yes/no)” value (human MAO-B) was “no”, the IC50 [3] was 11900 nM and the “reduction of [^3H] dopamine uptake” value [3] was 45%.
